From PMC2667967 (Cancer cell, 2008)
Values belong to the molecule of their own block, whether it stands above or below them. Non-standard residues stand in square brackets, D forms with d. No end group written: not given here. *: point of attachment. FITC = O=C1OC2(c3ccc(O)cc3Oc3cc(O)ccc32)c2ccc(NC(=S)*)cc21

How the values were obtained:
[1] = molecular target: T1, GST-Bcl-2 (Homo sapiens, UniProt P10415); assay: FP competition assay, GST-Bcl-2; assay type: binding; settings: 200 nM GST-Bcl-2, 20 nM FITC-NuBCP-r8, PBS pH 7.6, 25°C, triplicate
[2] = tested on: Jurkat cells stably expressing Bcl-2; assay: Apoptosis of Jurkat cells stably expressing Bcl-2; assay type: cell-based; settings: Figure S3
Procedure, shortened: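 Jurkat cells stably carrying an empty neo vector or a Bcl-2 expression vector, with Bcl-2 levels checked by immunoblot. Cells were exposed to the test peptide (10 µM) in medium with 5% FBS for 36 h. Apoptosis was scored by DAPI nuclear morphology.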

[3] = tested on: CEM leukemia cells; assay: Killing of CEM leukemia cells stably expressing Bcl-2; assay type: cell-based; settings: Figure S4
[4] = tested on: Bcl-2^−/−MEFs; assay: Apoptosis of Bcl-2 knockout MEFs; assay type: cell-based, mouse; settings: STS 0.1 µM or Bad BH3 peptide 10 µM, 36 h, DAPI
Procedure, shortened: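 Wild-type and Bcl-2−/− MEFs, with Bcl-2 status confirmed by immunoblotting, were exposed to staurosporine (0.1 µM) or Bad BH3 peptide (10 µM) for 36 h. Peptide treatments used medium with 10% FBS unless otherwise specified. Apoptosis was scored from nuclear morphology after DAPI staining.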

[5] = molecular target: T1, GST-Bcl-2; assay: circular dichroism
[6] = molecular target: GST-Bcl-2/1-90 (UniProt P10415); assay: fluorescence polarisation
[7] = molecular target: T1, GST-Bcl-2; assay: FP binding to GST-Bcl-2; settings: 200 nM protein, 20 nM FITC peptide-r8, PBS pH 7.6, 25°C, triplicate
Procedure, shortened: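 GST-Bcl-2 (200 nM) was incubated briefly with FITC-labelled, r8-fused test peptide (20 nM) in PBS, pH 7.6, at 25°C, in triplicate. GST-Bcl-XL and GST served as comparison proteins. Polarization was read at excitation 485 nm and emission 530 nm once the signal stabilized within 20 min. Kd was calculated from single-site binding curves and reported as mean ± SD.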

[8] = tested on: GST; assay: FP binding to GST; settings: 200 nM protein, 20 nM FITC peptide-r8, PBS pH 7.6, 25°C
Procedure, shortened: (§1)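 Fluorescence polarization: 200 nM protein (GST or GST-Bcl-XL) was incubated with FITC-labelled r8 test peptide (20 nM) in PBS, pH 7.6, at 25°C, in triplicate. FP was read once the signal stabilized within 20 min (excitation 485 nm, emission 530 nm). Results are mean ± SD.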

[9] = molecular target: GST-Bcl-XL (Homo sapiens, UniProt Q07817); assay: FP binding to GST-Bcl-XL; settings: 200 nM protein, 20 nM FITC peptide-r8, PBS pH 7.6, 25°C
Procedure, shortened: as §1

[10] = tested on: Bcl-B; assay: Co-IP with Bcl-B; assay type: binding; settings: HEK293T
Procedure, shortened: (§2)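 HEK293T cells were transfected with GFP-Nur77/478-504 (2 µg), with or without a Myc-tagged Bcl-2 family member plasmid (0.8 µg). Lysates were immunoprecipitated and complexes detected by western blot. Input was 5% of lysate, and one of three experiments is shown.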

[11] = tested on: mitochondria (RFP-Mito), H460 cells; assay: Mitochondrial targeting in H460 cells; assay type: cell-based; settings: FITC-D-NuBCP-9-r8 6 µM, 2 hr, or GFP fusions transfected 12 hr
Procedure, shortened: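 H460 cells on glass coverslips were transfected with RFP-Mito (50 ng) plus GFP fused to Nur77 residues 489–497 or 478–504 (50 ng) for 12 hr. In a second arm, cells were transfected with RFP-Mito for 12 hr and then treated with 6 µM FITC-labelled, r8-fused test peptide for 2 hr. Subcellular fluorophore localization was analysed by confocal microscopy.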

[12] = tested on: Bfl-1; assay: Co-IP with Bfl-1; assay type: binding; settings: HEK293T
Procedure, shortened: as §2

[13] = tested on: Bax; assay: Bax activation in Bcl-2 knockout MEFs; assay type: cell-based, mouse; settings: NuBCP-9 10 µM 16 hr; or GFP-Nur77/478-504 cotransfected with Bcl-2
Procedure, shortened: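 Bcl-2−/− MEFs were run with wild-type MEFs and exposed to the test peptide (10 µM) for 16 hr. Alternatively, Bcl-2−/− MEFs were cotransfected with Bcl-2 (1 µg) plus GFP or GFP-Nur77/478-504 (1 µg). Active Bax was immunostained with 6A7 antibody and read by flow cytometry. Comparisons were treated vs untreated, or GFP-only vs Bcl-2-coexpressing cells from the same transfection.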

[14] = tested on: various cancer cell lines; assay: Apoptosis induction, various cancer cell lines; assay type: cell-based
[15] = tested on: normal primary mammary epithelial cells; assay: Apoptosis of normal primary mammary epithelial cells; assay type: cell-based; settings: 24 h, Annexin V; r8 conjugate
Procedure, shortened: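 Normal primary mammary epithelial cells were run alongside ZR-75-1 breast cancer cells. They were exposed to the r8-conjugated test peptide for 24 h in medium with 10% FBS. Apoptosis was read by Annexin V binding on flow cytometry.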

[16] = molecular target: GST-Bcl-2/1-90 (UniProt P10415 1-90); assay: fluorescence polarisation
[17] = molecular target: GST-Bcl-2 (UniProt P10415 1-239); assay: circular dichroism
[18] = molecular target: GST-Bcl-XL (UniProt Q07817-1 1-233); assay: fluorescence polarisation
Sequence of GST-Bcl-XL (UniProt Q07817-1 1-233) (Q07817 whole entry): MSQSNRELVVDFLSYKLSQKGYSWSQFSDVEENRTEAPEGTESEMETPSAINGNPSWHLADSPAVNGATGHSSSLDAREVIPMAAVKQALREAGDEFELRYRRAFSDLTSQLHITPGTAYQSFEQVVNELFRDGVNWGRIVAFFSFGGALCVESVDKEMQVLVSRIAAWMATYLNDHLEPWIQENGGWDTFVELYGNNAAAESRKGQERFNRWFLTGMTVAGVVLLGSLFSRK

T1 sequence (P10415 whole entry): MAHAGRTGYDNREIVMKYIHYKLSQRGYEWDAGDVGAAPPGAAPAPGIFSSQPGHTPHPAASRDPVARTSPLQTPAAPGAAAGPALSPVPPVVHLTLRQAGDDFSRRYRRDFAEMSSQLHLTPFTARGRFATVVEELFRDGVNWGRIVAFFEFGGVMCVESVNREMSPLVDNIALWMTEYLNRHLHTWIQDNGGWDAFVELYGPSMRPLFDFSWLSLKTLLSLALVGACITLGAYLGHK
Sequence of D-NuBCP-9 (unlabeled, in vitro assays) (P22736 whole entry, looked up): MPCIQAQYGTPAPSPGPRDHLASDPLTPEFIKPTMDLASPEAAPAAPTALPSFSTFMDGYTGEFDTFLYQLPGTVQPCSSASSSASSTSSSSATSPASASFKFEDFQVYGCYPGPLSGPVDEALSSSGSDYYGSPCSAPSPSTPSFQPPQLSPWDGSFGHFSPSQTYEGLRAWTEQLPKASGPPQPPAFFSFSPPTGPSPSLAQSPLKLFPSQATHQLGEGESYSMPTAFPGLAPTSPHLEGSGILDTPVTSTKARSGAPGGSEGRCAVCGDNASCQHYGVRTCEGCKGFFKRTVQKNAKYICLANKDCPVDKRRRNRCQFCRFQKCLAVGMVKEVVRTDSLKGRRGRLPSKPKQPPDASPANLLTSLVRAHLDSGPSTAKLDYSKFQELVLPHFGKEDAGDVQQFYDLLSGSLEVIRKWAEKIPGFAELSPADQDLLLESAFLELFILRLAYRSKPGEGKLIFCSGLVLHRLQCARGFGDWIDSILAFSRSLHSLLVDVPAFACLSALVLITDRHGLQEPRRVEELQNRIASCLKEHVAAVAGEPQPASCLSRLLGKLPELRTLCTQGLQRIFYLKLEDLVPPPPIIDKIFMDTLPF
Sequence of GST-Bcl-2 (UniProt P10415 1-239) (P10415 whole entry): as the sequence (P10415 whole entry) above
Sequence of GST-Bcl-XL (Homo sapiens, UniProt Q07817) (Q07817 whole entry): as the sequence (Q07817 whole entry) above
Sequence of GST-Bcl-2/1-90 (UniProt P10415 1-90) (P10415 1-90): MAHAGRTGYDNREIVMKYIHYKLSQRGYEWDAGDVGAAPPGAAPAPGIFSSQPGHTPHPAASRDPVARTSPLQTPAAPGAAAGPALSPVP
Sequence of GST-Bcl-2/1-90 (UniProt P10415) (P10415 1-90): as above
Sequence of FITC-D-NuBCP-9-r8 (P22736 whole entry, looked up): as the sequence (P22736 whole entry, looked up) above

Molecule: CN(C)CC[C@H](CSc1ccccc1)Nc1ccc(S(=O)(=O)NC(=O)c2ccc(N3CCN(Cc4ccccc4-c4ccc(Cl)cc4)CC3)cc2)cc1[N+](=O)[O-] [ABT-737]
- competition with FITC-NuBCP-9 binding to GST-Bcl-2 [1]: failure of either a BH3 peptide (Bak BH3) or a potent small molecule inhibitor (ABT-737) that targets the Bcl-2 BH3- binding site to reduce FITC-NuBCP-9 binding to GST-Bcl-2

Molecule: CN[C@@H]1C[C@H]2O[C@@](C)([C@@H]1OC)n1c3ccccc3c3c4c(c5c6ccccc6n2c5c31)C(=O)NC4 [STS, staurosporine]
- effect of Bcl-2 overexpression on apoptosis [2]: attenuated by Bcl-2 overexpression in Jurkat cells
- effect of stable Bcl-2 expression on killing [3]: prevented the killing
- effect of Bcl-2 knockout on death effect [4]: enhanced in Bcl-2^−/−MEFs

- Kd [5]: 2000 nM
- stoichiometry N [5]: 1
Molecule: D-NuBCP-9 (unlabeled, in vitro assays) (from UniProt P22736 489-497) (peptide)

- Kd [6]: 2500 nM
Molecule: FITC-D-NuBCP-9-r8 (from UniProt P22736 489-497) (peptide)

- FP change with GST-Bcl-2 [7]: little affected
Molecule: FITC-NuBCP-9/AA: FITC-labeled NuBCP-9/AA ({FITC}-ASRSLHSLA; also: r8 (D-Arg octamer) attached, end not given here)

Molecule: FITC-NuBCP-9: FITC-labeled NuBCP-9 (r8) ({FITC}-FSRSLHSLL; also: r8 (D-Arg octamer) attached, end not given here)
- FP change with GST-Bcl-2 [7]: induced a concentration-dependent FP of FITC-NuBCP-9 and FITC-D-NuBCP-9
- FP change with GST [8]: neither GST-Bcl-XL nor GST, induced a concentration-dependent FP
- FP change with GST-Bcl-XL [9]: neither GST-Bcl-XL nor GST, induced a concentration-dependent FP

Molecule: GFP-Nur77/478-504: residues 478–504 of Nur77 fused with green fluorescence protein (GFGDWIDSILAFSRSLHSLLVDVPAFA; also: fused with GFP, end not given here)
- binding to Bcl-B [10]: bound to anti-apoptotic Bcl-2 family members, Bcl-B and Bfl-1
- co-localization with RFP-Mito [11]: co-localized extensively with RFP-Mito
- binding to Bfl-1 [12]: bound to anti-apoptotic Bcl-2 family members, Bcl-B and Bfl-1
- Bax activation, Bcl-2^−/−MEFs [13]: Expression of Bcl-2 in Bcl-2^−/−MEFs restores Bax activation by NuBCP

Molecule: NuBCP-20: 20 amino acid peptide (aa 480 to 499) of Nur77 (GDWIDSILAFSRSLHSLLVD; UniProt P22736 480-499, looked up, fragment)
- apoptotic effect ([14]; r8 conjugate): potent apoptotic effect in various cancer cell lines
- apoptotic potency relative to Bid BH3 peptide ([14]; various cancer cell lines): more potent than a BH3 peptide derived from the pro-apoptotic Bcl-2 family member Bid
- apoptosis induction [15]: Neither NuBCP-20 nor NuBCP-9 induced the apoptosis of normal primary mammary epithelial cells

- Kd [16]: 1700 nM
Molecule: {FITC}-FSRSLHSLL[dR][dR][dR][dR][dR][dR][dR][dR] (peptide, UniProt P22736 489-497, looked up) [FITC-NuBCP-9-r8]

- stoichiometry N [17]: 1
Molecule: FSRSLHSLL (peptide, UniProt P22736 489-497, looked up) [NuBCP-9 (unlabeled, in vitro assays)]

- Kd [18]: 145 nM
Molecule: VHLTLRQAGDDFSRR (also: F5M-labelled Cys, position not given here) [F5M-Bcl-2 BH3 peptide]
